{"data": "Results of several laboratories", "target": "Inhibitor of nuclear factor kappa-B kinase subunit epsilon (IKBKE, Homo sapiens, UniProt Q14164)", "observed": "enzyme activity", "action": "inhibitor", "Sequence (Q14164 1-716, as in one of the studies)": "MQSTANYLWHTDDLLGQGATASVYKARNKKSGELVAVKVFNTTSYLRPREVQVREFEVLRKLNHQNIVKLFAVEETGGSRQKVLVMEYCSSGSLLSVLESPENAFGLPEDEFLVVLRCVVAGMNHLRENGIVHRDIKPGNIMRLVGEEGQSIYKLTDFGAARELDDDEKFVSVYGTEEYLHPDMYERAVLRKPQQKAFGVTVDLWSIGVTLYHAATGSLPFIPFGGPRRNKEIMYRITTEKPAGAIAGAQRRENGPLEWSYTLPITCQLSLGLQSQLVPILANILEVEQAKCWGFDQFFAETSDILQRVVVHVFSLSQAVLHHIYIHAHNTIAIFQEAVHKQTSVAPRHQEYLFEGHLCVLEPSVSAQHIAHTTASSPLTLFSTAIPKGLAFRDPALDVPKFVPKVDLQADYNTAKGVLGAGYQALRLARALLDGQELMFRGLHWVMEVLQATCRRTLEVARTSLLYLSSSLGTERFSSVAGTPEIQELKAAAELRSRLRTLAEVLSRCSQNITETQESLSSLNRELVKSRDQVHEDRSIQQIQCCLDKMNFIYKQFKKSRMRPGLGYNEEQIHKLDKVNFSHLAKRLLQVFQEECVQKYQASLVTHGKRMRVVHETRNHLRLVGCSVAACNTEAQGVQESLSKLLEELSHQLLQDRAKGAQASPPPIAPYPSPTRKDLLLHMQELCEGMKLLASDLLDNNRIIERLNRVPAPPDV", "note": "Protocols differ between the studies behind these lines."}
{"SMILES": "O=C(NCCCNc1nc(Nc2cccc(NC(=O)N3CCCC3)c2)ncc1I)c1cccs1", "method": "radiometric", "tested at": "1 µM", "remaining activity": "2%"}
{"SMILES": "Oc1cccc(-c2nc(N3CCOCC3)c3oc4ncccc4c3n2)c1", "tested at": "10 µM", "remaining activity": "85%"}
{"SMILES": "NS(=O)(=O)c1ccc(CNc2ccnc(Nc3cccc(CN4CCOCC4)c3)n2)cc1", "method": "radiometric", "tested at": "1 µM", "remaining activity": "78%"}
{"SMILES": "Cc1sc(C(=O)NC2COC2)cc1-n1cc(NC(=O)Nc2c(F)cccc2Cl)cn1", "tested at": "10 µM", "remaining activity": "116%"}
{"SMILES": "O=C1NC(=O)c2cc(Nc3ccc(F)cc3)c(Nc3ccc(F)cc3)cc21", "tested at": "0.5 µM", "remaining activity": "100%"}
{"SMILES": "Nc1ncnc2occ(-c3ccc(NC(=O)Nc4cc(C(F)(F)F)ccc4F)cc3)c12", "tested at": "20 µM", "remaining activity": "12%"}
{"SMILES": "Cc1nn(CC(F)(F)F)cc1Nc1ncc(C2CC2)c(NCCc2c[nH]cn2)n1", "method": "radiometric", "tested at": "1 µM", "remaining activity": "95%"}
{"SMILES": "O=C(Nc1cnn(-c2csc(C(=O)NC3COC3)c2)c1)Nc1ccccc1Cl", "tested at": "5 µM", "remaining activity": "110%"}
{"SMILES": "CCN(CC)CCNC(=O)c1c(C)[nH]c(/C=C2\\C(=O)Nc3ccc(Cl)cc32)c1C", "tested at": "0.5 µM", "remaining activity": "29.4%"}
{"SMILES": "CC(C)(C)c1nc2c(s1)c1nc(N)ncc1c1ccc(NS(=O)(=O)c3c(F)cccc3F)c(F)c12", "method": "radiometric", "tested at": "1 µM", "remaining activity": "90%"}
{"SMILES": "Cc1nn(CC(F)(F)F)cc1Nc1ncc(Br)c(NCCc2cnc[nH]2)n1", "method": "radiometric", "tested at": "1 µM", "remaining activity": "55%"}
{"SMILES": "Cn1c(=O)n(-c2ccc(C(C)(C)C#N)cc2)c2c3cc(-c4cnc5ccccc5c4)ccc3ncc21", "tested at": "10 µM", "remaining activity": "86%"}
{"SMILES": "Cc1ccc(C(=O)Nc2ccc(CN3CCN(C)CC3)c(C(F)(F)F)c2)cc1C#Cc1cnc2cccnn12", "tested at": "23.5 nM", "remaining activity": "99%"}
{"SMILES": "O=c1cc(-c2cccc3c2Sc2ccccc2S3)oc(N2CCOCC2)c1", "tested at": "0.5 µM", "remaining activity": "96.5%"}
{"SMILES": "COc1cc(Nc2cnc(C#N)c(O[C@H](C)CN(C)C)n2)ncc1-c1cnn(C)c1", "method": "radiometric", "tested at": "10 µM", "remaining activity": "84%"}
